The list is not random: actives were taken first. Their share in the collection is about 5.4%.
PLAP act – PLAP enzyme activators, biochemical, luminescence, HTS; AID 696, 2007; Alkaline phosphatase, placental type (Homo sapiens), P05187; purified PLAP enzyme, luminescent substrate read-out; stronger effect = higher value; activation fold at 20 µM; actives 1.2% (n = 96,000); in the data active = activation fold above about 2
PostGolgi ctrl – growth inhibition of yeast control strain, primary screen, counter-screen for post-Golgi transport modulator project; efflux-deficient yeast background strain, growth absorbance A615, 16 h; inhibition, % at 10 µM; actives 5% (n = 98,000)
Ecoli tolC – growth inhibitors of E. coli tolC mutant, primary screen, strain BW25113 ΔtolC::kan, 384-well; OD615; growth inhibition, % at 10 µM (by protocol); actives 2.2% (n = 65,000); AID 573, 2007;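 active = growth inhibition at or above a cutoff equal to the mean over every tested compound plus 3 SD, cut at about 60% in these data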;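 note: growth measured after 20 h incubation at 37 °C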
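test system = E. coli BW25113 ΔtolC::kan bacteria | medium = LB with kanamycin 50 µg/mL | signal = OD at 615 nm | schedule = 37 °C, 20 h exposure | evaluation = % inhibition of E. coli growth | compound dosing = one dose of 10 µM final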
E coli WT exp – growth inhibitors of wild-type E. coli, primary screen, strain BW25113, expanded library, OD600; OD600 absorbance; growth inhibition, % at 100 µM; actives 0.15% (n = 98,000);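 active = growth inhibition above about 50% at one test dose, limit read from the data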;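 note: growth measured after 20 h incubation at 37 °C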
HePTP inhibitor – inhibitors of human HePTP phosphatase, primary screen, biochemical, absorbance, leukemia target | recombinant HePTP phosphatase activity, OD absorbance | actives 0.64% (n = 110,000) | Tyrosine-protein phosphatase non-receptor type 7 (Homo sapiens), P35236 | inhibition, % at 20 µM; in the data active = inhibition above about 50%;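 note: plate controls were vehicle for no effect and reference inhibitor for full effect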
Target sequence (P35236 whole entry, looked up): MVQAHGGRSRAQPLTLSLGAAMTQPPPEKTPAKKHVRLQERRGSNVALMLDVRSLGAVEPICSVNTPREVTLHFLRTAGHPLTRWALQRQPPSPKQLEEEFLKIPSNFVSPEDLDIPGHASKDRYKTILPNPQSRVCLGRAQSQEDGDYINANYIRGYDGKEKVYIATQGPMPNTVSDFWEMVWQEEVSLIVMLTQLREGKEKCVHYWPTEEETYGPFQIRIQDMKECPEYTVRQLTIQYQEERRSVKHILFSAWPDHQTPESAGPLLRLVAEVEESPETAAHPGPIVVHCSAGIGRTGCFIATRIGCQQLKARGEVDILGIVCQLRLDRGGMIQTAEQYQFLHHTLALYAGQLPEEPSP
PostGolgi yeast – phenotypic screen on post-Golgi transport, primary screen; post-Golgi transport phenotypic cell assay; inhibition, % at 10 µM; actives 0.9% (n = 98,000); AID 739, 2007;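 note: yeast cells grown in 1536-well plates; yeast grown about 18 h at 30C before absorbance read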
Numbers without * were called inactive; . = no result shown. Cut-off read from the data, not from the text of the source, unless noted: active = inhibition above about 30%; inactive = the rest.

SMILES	PLAP act	PostGolgi ctrl	Ecoli tolC	E coli WT exp	HePTP inhibitor	PostGolgi yeast
c1ccc(-n2nnnc2Oc2cccc3cccnc23)cc1	1.2	28.6	91.4*	1.0	10.5	-3.2
O=C(NNC1=C(C(=O)C(F)(F)F)CCC1)c1ccccc1Cl	2.1*	1.1	.	26.0	.	0.3
CCOC(=O)C1=C(C)NC(C)=C(C(=O)OC)C1c1ccccc1 (stereo unspecified)	.	.	.	.	2.4	.
CS/C(=N\S(=O)(=O)c1ccc(Cl)cc1)c1ccccc1	0.7	-2.3	.	-5.0	-15.4	2.5
Nc1nonc1-n1nnc(C(=O)O)c1-c1cccs1	0.9	13.0	-11.2	0.0	11.5	-2.5
Cc1cc(N(C)C)c(C#N)c(N2CCOCC2)n1	1	9.2	-6.4	-7.0	5.9	1.2
C=CCOc1c(CNc2nccs2)cccc1OCC	0.9	22.7	21.2	11.0	2.6	32.5*
COC(=O)Nc1ccc(OC)c(OC)c1	1.2	23.8	-9.4	2.0	-4.0	-8.1
COc1ccc(Cl)cc1NC(=O)C1CCCN(c2cc(C)nc3ncnn23)C1 (stereo unspecified)	1.7	3.4	1.1	3.0	-1.3	21.4
Cc1ccc(C(=O)COC(=O)c2n[nH]c(=O)c3ccccc23)cc1	0.9	14.5	.	3.0	.	-2.5
CCN(CC)C(=O)COc1ccc2oc(C)c(C(=O)OC(C)C)c2c1	2.6*	9.8	11.0	-8.0	6.5	-4.2
CC1=C(C#N)C(=O)NC(C)(C)C1	0.9	36.6*	-11.1	-1.0	3.9	1.1
O=C1CSC(c2cn(-c3ccccc3)nc2-c2cc3ccccc3o2)N1Cc1ccccc1 (stereo unspecified)	1.2	10.8	.	-12.0	.	4.1
O=C(Cn1ncc2c1-c1ccccc1OC2)Nc1cccc(Cl)c1	0.8	26.4	.	-3.0	.	-4.9
CSc1nc2ccccc2n1CC(=O)NC(c1ccccc1)c1ccccc1	.	.	.	.	-4.9	.
COc1ccc(Nc2ncnc3nc[nH]c23)cc1OC	2*	4.3	-20.8	0.0	4.0	-4.2
CCCC(=O)c1ccc(N2CCN(C(=O)CCC)CC2)c(F)c1	.	.	.	.	7.6	.
Cc1ccc(OCc2nnc(SCc3nc4ccccc4[nH]3)n2Cc2ccco2)cc1	1.9	32.2*	26.1	3.0	5.6	-3.7
O=C(c1cc2ccccc2o1)c1cccs1	0.8	31.3*	22.4	2.0	-2.1	-2.0
Cc1oc(-c2ccccc2F)nc1CN1CCC(C(=O)NC2CCCc3ccccc32)CC1 (stereo unspecified)	2*	2.6	.	4.0	.	-1.5
Cc1ccc2nc3sc(C(=O)Nc4ccc(N5CCOCC5)cc4)c(N)c3cc2c1	1	-3.3	.	0.0	.	16.6
c1cnc(N2CCN(c3ncnc4c3oc3ccccc34)CC2)nc1	1.2	.	0.8	.	4.7	.
CCNc1nc(SCc2ccccc2)nc(N2CCOCC2)n1	0.8	13.6	65.8*	2.0	-3.6	14.8
CCOc1ccc(OCC)c(NC(=O)C2CCCN(S(=O)(=O)c3c(C)n[nH]c3C)C2)c1 (stereo unspecified)	2*	3.2	4.2	-4.0	3.8	1.8
CCN(CC)S(=O)(=O)c1ccc(N2CCOCC2)c(NC(=O)C(=O)c2c(-c3ccccc3)cc3ccccn23)c1	1.4	98.5*	.	-14.0	.	71.7*
SMILES	PLAP act	PostGolgi ctrl	Ecoli tolC	E coli WT exp	HePTP inhibitor	PostGolgi yeast
COc1ccc(/C=N/n2c(SC)nnc2-c2ccccc2)c(OC)c1OC	1.5	5.5	21.8	1.0	15.8	0.2
CCOC(=O)c1cnc2c(OC)cccc2c1N1CCN(c2ccc(OC)cc2)CC1	1.4	20.4	54.0	-8.0	10.9	-7.0
O=C(N/C=N/OCc1ccc(Cl)cc1Cl)NOCc1ncc(C(F)(F)F)cc1Cl	2*	33.7*	.	-1.0	.	-4.0
CC(=O)N1CCCc2cc(S(=O)(=O)Nc3ccc4c(c3)OCO4)ccc21	1.2	33.4*	0.8	0.0	8.6	2.2
CCn1nc(C(=O)OCC(=O)c2cc(C)n(Cc3cccs3)c2C)c2ccccc2c1=O	1	41.7*	26.0	-14.0	6.5	-24.8
CCN(CC)CCNC(=O)c1cn(CC)c2ccc(S(=O)(=O)N(C)C)cc2c1=O	1.1	2.9	-3.0	4.0	-7.7	-2.7
Cn1nnc2cc(C(=O)Nc3cccnc3)ccc21	1.1	-7.3	-4.1	4.0	7.7	39.5*
CCCCCC(=O)N/N=C/c1cccs1	1.1	1.2	.	8.0	.	-14.3
CCOC(=O)C1=C(C)NC(C)=C(C(=O)OCC)C1	0.9	5.3	4.3	0.0	2.9	6.8
CCC(C)C(NS(=O)(=O)c1ccc(C)cc1)C(=O)Oc1ccc2c3c(c(=O)oc2c1)CCC3 (stereo unspecified)	1	33.1*	.	-5.0	.	5.5
Cc1cc([N+](=O)[O-])ccc1NCc1ccccc1	0.5	11.3	.	6.0	.	-5.4
CCCCCCCC(=O)NNC(=O)CCC(=O)O	0.8	-3.1	.	7.0	.	0.5
CC1CCCCC1NC(=O)c1ccc(N2CCCC2=O)cc1 (stereo unspecified)	1	33.3*	-6.4	2.0	12.1	-16.7
CCCC(=O)Nc1ccc(Cl)c(NC(=O)c2cccnc2Cl)c1	1.1	3.2	.	4.0	.	44.7*
CCOc1ccc(S(=O)(=O)N2Cc3ccccc3CC2C(=O)NCCCn2ccnc2)cc1 (stereo unspecified)	1.6	34.5*	6.2	1.0	6.4	-3.9
COc1cc(CNc2ncn[nH]2)cc(Br)c1OC	2.5*	6.8	-11.9	3.0	2.4	-27.9
CCOC(=O)c1c(C)oc2ccc(OC(=O)C(C)C)cc12	.	.	.	.	-0.9	.
CCCCCc1c(C)nc(NCc2ccccc2)[nH]c1=O	1	39.3*	30.5	-10.0	6.4	10.7
O=c1c2ccccc2c(-c2ccc(Cl)cc2)nn1-c1ccccc1	0.9	39.7*	.	0.0	.	6.5
CCOc1cc(S(=O)(=O)NC2CCCCCC2)ccc1F	0.9	40.0*	59.7	10.0	8.0	12.1
FC(F)(F)c1cc(-c2cccs2)c2nncn2n1	.	.	.	.	0.7	.
Fc1ccc(N2CCN(C(c3cccs3)c3nnnn3C3CCCC3)CC2)cc1 (stereo unspecified)	1.4	35.7*	3.0	-20.0	6.0	10.9
CCS(=O)(=O)N1CCC(NC(=O)C2CCCCC2)CC1	1	1.4	2.6	3.0	-2.2	13.9
Cc1cccc2cc3c(N)c(C(=O)Nc4ccc(N5CCOCC5)cc4)sc3nc12	1	41.0*	.	-9.0	.	-0.7
Cc1sc(NC(=O)c2ccco2)c(C(c2cccnc2)N2CCN(c3ccc(F)cc3)CC2)c1C (stereo unspecified)	1.3	27.0	13.1	-12.0	-5.3	10.0
Cc1ccc(Nc2nc3ccccc3o2)cc1F	0.8	21.5	.	-8.0	.	-3.5
O=C(c1cc2nc(-c3ccco3)cc(C(F)(F)F)n2n1)N1CCN(Cc2ccccc2)CC1	1.8	6.0	.	-9.0	.	7.9
CCC(=O)Nc1ccnc(-c2cccnc2)n1	0.9	6.1	.	4.0	.	18.6
Cc1nn(CCC(=O)NNC(=S)NCC(C)C)c(C)c1Br	2.5*	2.2	.	1.0	.	6.7

Compound activity deposited in PubChem by several laboratories.
